These results are taken from ChEMBL document CHEMBL1122013, “Inhibitors of gastric acid secretion: 3,4-diamino-1,2,5-thiadiazole 1-oxides and 1,1-dioxides as urea equivalents in a series of histamine H2-receptor antagonists” (J Med Chem, 1982).

“And” between values parts separate entries of the source, which are not always exact repeats. Identical values can stand only once.

A short description of assay [1]: Slope value of the compound.
Assay [2] concerns the target Histamine H2 receptor (Cavia porcellus, UniProt P47747). Description: In vitro inhibition of Histamine H2 receptor by measuring its ability to block the histamine-stimulated adenylate cyclase of guinea pig hippocampal homogenate. In kind it is tissue-based, Hippocampus.
In assay [3] the target is Histamine H2 receptor (Cavia porcellus) (UniProt P47747). The conditions noted are these: Cardiac atrium.
Assay [4] has as its system Canis familiaris. Description: Inhibition of acid output in dogs (iv). In kind it is functional. The conditions noted are these: Canis lupus familiaris. Summed up:
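Dogs with gastric fistula under histamine stimulation. The compound is dissolved in aqueous vehicle with 1 equiv of HCl. It is given orally (po), or intravenously (iv) immediately before histamine. Acid secretion is measured over the period of maximum effect, 0-30 min after histamine. ED50 and confidence limits come from analysis of variance over four dose levels, with 3-5 dogs per dose.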

In assay [5] the test system is Canis familiaris. As to the kind of experiment: Inhibition of acid output in dogs (po). The conditions noted are these: Canis lupus familiaris. The class given is functional. The gist of the method:
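Dogs with a gastric fistula, stimulated with histamine, were dosed orally with compound solubilized in aqueous vehicle containing 1 equiv of HCl. Gastric secretion was measured over the period of maximum effectiveness (0-30 min after histamine). ED50 and confidence limits came from analysis of variance across four dose levels with 3-5 dogs per dose.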

Assay [6] is described as follows: Ratio (po/iv) value of the compound. In kind it is functional.
For assay [7], the target named is Histamine H2 receptor (Cavia porcellus) (UniProt P47747). Description: In vitro inhibition of Histamine H2 receptor by measuring its ability to block dimaprit-stimulated chronotropic response of guinea pig atrium strips. The class given is tissue-based. The conditions noted are these: Cardiac atrium.

Sequence of Histamine H2 receptor (Cavia porcellus) (P47747 whole entry): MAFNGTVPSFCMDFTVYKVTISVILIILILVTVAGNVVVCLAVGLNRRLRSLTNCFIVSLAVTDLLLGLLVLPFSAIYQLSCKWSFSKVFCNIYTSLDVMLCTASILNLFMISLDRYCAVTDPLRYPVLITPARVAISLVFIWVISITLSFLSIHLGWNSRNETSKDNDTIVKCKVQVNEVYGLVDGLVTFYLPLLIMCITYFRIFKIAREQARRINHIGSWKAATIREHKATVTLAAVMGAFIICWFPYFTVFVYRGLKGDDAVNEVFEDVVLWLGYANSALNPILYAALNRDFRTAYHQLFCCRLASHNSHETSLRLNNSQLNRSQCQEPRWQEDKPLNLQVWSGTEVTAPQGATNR
Sequence of Histamine H2 receptor (P47747 whole entry): as above

In the case of `Nc1n[s+]([O-])nc1NCCCOc1cccc(CN2CCCCC2)c1` (stereo not given), the Slope in assay [1] was 1.4 and 1.73.
One may read the Ki as the dissociation constant of the complex between target and ligand, obtained from inhibition or displacement. A lower Ki goes with tighter binding. Broadly, the ED50 is the dose that gives a 50% effect, or the effect in half of the subjects. Read a high ED50 as weaker potency. Regarding `CNC(=C[N+](=O)[O-])NCCSCc1ccc(CN(C)C)o1` [RANITIDINE], in assay [2], the Ki was 501 nM. The -Log KB in assay [3] is 7.32. Besides, the ED50 in assay [4] stood at 0.04 mg/kg; in assay [5], 0.42 mg/kg. For the same molecule, the Slope in assay [1] was 1.6 and 0.76. Besides, in assay [6], the Ratio is 14.
`N=C(N)Nc1nc(CSCCNc2n[s+]([O-])nc2N)cs1` (stereo not given) displayed a Slope in assay [1] of 0.85. This molecule yielded a -Log KB in assay [7] of 8.17.
`CN(C)Cc1ccc(CSCCNC2=NS(=O)(=O)N=C2N)o1`: the Slope in assay [1] is 1.3 and 0.53.
On the same count and under the same terms, to `CN(C)Cc1ccc(CSCCNc2n[s+]([O-])nc2N)o1` (stereo not given) belongs 1.1 and 0.55.
In assay [1], `Cc1[nH]cnc1CSCCNc1n[s+]([O-])nc1N` (stereo not given) yielded a Slope of 0.85. Besides, the -Log KB in assay [7] worked out at 5.98.
As to `CN/C(=N\CCSCc1nc[nH]c1C)NC#N` [CIMETIDINE], in assay [4], it took a dose of 1.84 mg/kg to reach the 50% effect level (ED50). Besides, the Slope in assay [1] is 0.9 and 0.78.
Take `CNc1n[s+]([O-])nc1NCCSCc1ccc(CN(C)C)o1` (stereo not given): the ED50 in assay [4] amounted to 0.05 mg/kg; in assay [5], 0.3 mg/kg. The Slope in assay [1] was found to be 1.03. Besides, the -Log KB in assay [7] was found to be 7.85. Moreover, the Ratio in assay [6] was found to be 6.
